Screening results: PubChem, Johns Hopkins Ion Channel Center
TRPC6 inh: mouse TRPC6 channel inhibitors, primary screen, cell-based, HEK293, membrane potential dye; Short transient receptor potential channel 6 (Mus musculus), Q61143; ACh-evoked depolarization; hits give low values; B-score at 10 µM; hit rate 1.1% among 310,000; AID 2553, 2010;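 active means B-score under library mean minus 3 SD, initial fluorescence not abnormally high, positive integrated signal ratio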;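 further: B-score derived from integrated fluorescence ratio over the kinetic read; more negative B-score means stronger inhibition of depolarization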
TRPC4 PAM: positive allosteric modulators of TRPC4, primary screen, cell-based, mouse TRPC4beta, HEK293 mu-opioid, Fluo-4 calcium; Short transient receptor potential channel 4 (Mus musculus), Q9QUQ5; hit rate 0.42% among 310,000; B-score at 10 µM; DAMGO EC20, Fluo-4 Ca2+ flux; hits give high values;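 active means B-score of calcium response area above 5 SD of library B-scores, with initial fluorescence ratio within 5 SD of library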
Target sequence (Q9QUQ5 whole entry, looked up): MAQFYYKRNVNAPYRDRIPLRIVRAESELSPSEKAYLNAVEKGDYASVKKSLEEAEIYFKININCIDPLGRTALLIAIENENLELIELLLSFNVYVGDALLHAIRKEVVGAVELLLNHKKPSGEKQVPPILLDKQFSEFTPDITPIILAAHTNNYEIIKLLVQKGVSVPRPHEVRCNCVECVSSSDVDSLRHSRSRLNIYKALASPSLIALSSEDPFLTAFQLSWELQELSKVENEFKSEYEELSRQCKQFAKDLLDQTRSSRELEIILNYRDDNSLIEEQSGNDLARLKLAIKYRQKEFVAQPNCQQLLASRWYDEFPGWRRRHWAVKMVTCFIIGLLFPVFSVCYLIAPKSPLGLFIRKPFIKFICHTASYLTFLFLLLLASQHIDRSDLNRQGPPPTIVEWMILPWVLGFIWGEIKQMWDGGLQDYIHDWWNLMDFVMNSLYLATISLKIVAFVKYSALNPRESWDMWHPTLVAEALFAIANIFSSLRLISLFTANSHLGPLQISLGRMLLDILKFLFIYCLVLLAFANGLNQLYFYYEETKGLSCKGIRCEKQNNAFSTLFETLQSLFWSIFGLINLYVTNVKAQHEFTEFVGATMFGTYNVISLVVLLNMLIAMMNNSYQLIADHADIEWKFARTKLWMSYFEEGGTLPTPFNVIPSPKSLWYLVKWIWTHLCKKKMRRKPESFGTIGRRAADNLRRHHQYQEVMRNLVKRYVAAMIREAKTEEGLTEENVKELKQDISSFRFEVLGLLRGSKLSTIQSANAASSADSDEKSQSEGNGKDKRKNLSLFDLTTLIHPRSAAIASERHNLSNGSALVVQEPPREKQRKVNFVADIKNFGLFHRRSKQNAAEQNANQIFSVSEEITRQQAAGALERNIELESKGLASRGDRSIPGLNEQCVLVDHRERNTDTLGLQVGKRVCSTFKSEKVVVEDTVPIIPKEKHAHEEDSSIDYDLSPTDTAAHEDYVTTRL
TRPC6 act: mouse TRPC6 channel activators, primary screen, cell-based, HEK293, membrane potential dye; hit rate 0.13% among 310,000; Short transient receptor potential channel 6 (Mus musculus), Q61143; AID 2550, 2010; HEK293-TRPC6 membrane potential dye fluorescence; hits give high values; B-score at 10 µM;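 active means B-score of the integrated fluorescence ratio above library mean plus 3 SD, and starting fluorescence ratio within library mean plus 5 SD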;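 further: higher score means more depolarization so channel activation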
TRPC4 inh: inhibitors of mouse TRPC4 channel, primary screen, Fluo4 calcium, HEK293 TRPC4beta/mu-opioid cells; Short transient receptor potential channel 4 (Mus musculus), Q9QUQ5; DAMGO-evoked Fluo4 calcium flux; hits give low values; B-score at 10 µM; hit rate 0.39% among 300,000;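 active means B-score over 3 SD under the library average, no early fluorescence shift, positive overall ratio signal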
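Assay system: HEK293 cells with stable TRPC4beta plus mu-opioid receptor expression. Dosing: single dose. Measured by: Fluo4 Ca2+ flux fluorescence. Also added: DAMGO in two steps, submaximal then maximal. Read-out: B score from integrated Fluo4 fluorescence ratio.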
TRPC4 agonist: activators of mouse TRPC4 channel, primary screen, Fluo4 calcium, HEK293 TRPC4beta/mu-opioid cells. Short transient receptor potential channel 4 (Mus musculus), Q9QUQ5. Fluo4 calcium fluorescence; hits give high values. B-score at 10 µM. hit rate 0.49% among 310,000;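 active means B-score above 5 SD of library B-scores, and initial fluorescence ratio not above library mean plus 5 SD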;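 further: positive B-score marks a calcium rise read as TRPC4 activation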
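Assay system: HEK293 stable line with TRPC4beta plus mu-opioid receptor. Times: dye 45 min RT, read 110 s. Measured by: kinetic Fluo4 calcium fluorescence. Measure: B score of integrated ratio. Controls: assay buffer as low control, maximal DAMGO as high control.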
TRPC4 sel inh 2: second selectivity test of TRPC6 inhibitors: effect on mouse TRPC4. AID 2776. HEK293 TRPC4/MOR, membrane potential dye fluorescence; channel activated by saturating DAMGO dose. shares compounds with TRPC6 inh. hit rate 42% among 920. inhibition, % at 10 µM;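 active means compounds whose fluorescence signal differed from control wells by over 3 SD, either direction, in both duplicate plates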
TRPC4 spec: mouse TRPC4 modulation by TRPC6 hits, confirmation, selectivity assay for TRPC6 inhibitor project, cell-based, HEK293 TRPC4/mu-opioid, membrane potential dye; shares compounds with TRPC6 inh; membrane potential fluorescence; activity change, negative = inhibition, % at 10 µM; hit rate 61% among 920;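 active means rise or fall in signal beyond 3 SD of buffer-only wells in both replicate plates, either sign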;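 further: integrated kinetic ratio of fluorescence range over baseline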
HEK293 MPD ctr 2-1: nonspecific membrane potential effects, parental HEK293, confirmation, counter-screen for TRPC6 inhibitor project, cell-based, second counter screen; shares compounds with TRPC6 inh; parental HEK293 membrane potential dye fluorescence; maximal acetylcholine challenge after compound addition; signal change vs control, % at 10 µM; hit rate 31% among 920; AID 2779, 2010;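 active means membrane potential signal moving either way by over 3 SD of the maximum-effect control, in both duplicate plates, meaning non-specific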
HEK293 MPD ctr-1: membrane potential modulation in parental HEK293, confirmation, counter-screen for TRPC6 inhibitor project, cell-based; hit rate 60% among 920; parental HEK293 membrane potential dye fluorescence; AID 2780, 2010; shares compounds with TRPC6 inh; membrane potential signal change, % at 10 µM;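 active means membrane potential signal shifting up or down by more than 3 SD of buffer-only wells, on both duplicate plates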
HEK293 MPD ctr-2: parental HEK293 membrane potential modulation, confirmation, counter-screen for TRPC6 modulator project, cell-based | AID 488924, 2010 | shares compounds with TRPC6 inh | hit rate 51% among 2,400 | membrane potential signal change, % at 10 µM | membrane potential dye fluorescence;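 active means membrane potential signal moves up or down beyond 5 SD from buffer-only wells, on both duplicate plates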
HEK293 MPD ctr 2-2: second check of TRPC6 modulator effects in parental HEK293 cells; shares compounds with TRPC6 inh; membrane potential dye fluorescence; after compound, maximal acetylcholine stimulation; inhibition, % at 10 µM; hit rate 14% among 2,400;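 active means membrane potential signal drops by more than 5 SD from the mean control signal, in both duplicate plates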
TRPC4/MOR mod: TRPC4 modulation by TRPC6 hit compounds, confirmation, selectivity assay for TRPC6 modulator project, cell-based, HEK293 TRPC4/mu-opioid, membrane potential dye, mouse | shares compounds with TRPC6 inh | membrane potential fluorescence | percent change from control (negative = decrease, positive = increase), % at 10 µM | hit rate 69% among 2,400 | AID 488927, 2010;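 active means membrane potential signal moved up or down beyond 5 SD of buffer control wells, in both duplicate plates, actives on both sides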
TRPC4/MOR inh 2: second selectivity test of TRPC6 modulators against mouse TRPC4. shares compounds with TRPC6 inh. HEK293 TRPC4/mu-opioid, membrane potential dye fluorescence; stimulated with maximal-effect DAMGO. inhibition, % at 10 µM. hit rate 55% among 2,400;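 active means drop in membrane potential signal beyond 5 SD of the control wells in both duplicate plates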;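 further: TRPC4 counter screen for TRPC6 hits run under conditions tuned for TRPC6 not TRPC4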
TRPC6 block conf: mouse TRPC6 channel inhibitors, confirmation, HEK293 cells, membrane potential dye, duplicate. shares compounds with TRPC6 inh. inhibition, % at 10 µM. hit rate 43% among 3,300. ACh-evoked depolarization;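 active means fluorescence ratio falls more than 5 SD below the full-stimulation control mean, in both duplicate runs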;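 further: integrated fluorescence ratio of peak minus minimum over baseline after agonist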
TRPC6 act conf: mouse TRPC6 channel activators, confirmation, HEK293 cells, membrane potential dye, duplicate | shares compounds with TRPC6 inh | activation, % at 10 µM | hit rate 11% among 2,800 | HEK293-TRPC6 membrane potential dye fluorescence, FDSS;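 active means ratio signal rise beyond 5 SD above unstimulated control wells' mean, seen in both duplicate runs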
Hits are given with their value. The list is not random: actives were taken first. Their share in the collection is about 2.3%.

Results for COc1ccc(/C=C/C(=O)NCC(=O)N/N=C/c2cccs2)cc1 ?
TRPC6 inh: inactive; TRPC4 PAM: inactive; TRPC6 act: inactive; TRPC4 inh: inactive; TRPC4 agonist: inactive

What do the screens show for `CCN(CC)CCNC(=O)COc1ccc(OC)cc1`?
TRPC6 inh: inactive; TRPC4 PAM: inactive; TRPC6 act: inactive; TRPC4 inh: inactive; TRPC4 agonist: inactive

Results for Cc1ccc2c(c1)cc1c(=O)[nH]ncn12 ?
TRPC6 inh: inactive; TRPC4 PAM: inactive; TRPC6 act: inactive; TRPC4 inh: inactive; TRPC4 agonist: inactive

What do the screens show for `COc1cc(Nc2ncnc(N)n2)cc(OC)c1`?
TRPC6 inh: inactive; TRPC4 PAM: inactive; TRPC6 act: inactive; TRPC4 inh: inactive; TRPC4 agonist: inactive

Results for CCOC(=O)C1=C(c2ccccc2)N(C)C(=O)NC1c1ccc(O)c(OC)c1 (stereo unspecified) ?
TRPC6 inh: -9.18; TRPC4 PAM: inactive; TRPC6 act: inactive; TRPC4 inh: inactive; TRPC4 agonist: inactive; TRPC4 sel inh 2: inactive; TRPC4 spec: 0.0%; HEK293 MPD ctr 2-1: inactive; HEK293 MPD ctr-1: 0.0%; TRPC6 block conf: inactive; TRPC6 act conf: inactive

Results for CC1CCCN(C(=O)C2COc3ccccc3O2)C1 (stereo unspecified) ?
TRPC6 inh: -5.01; TRPC4 PAM: inactive; TRPC6 act: inactive; TRPC4 inh: inactive; TRPC4 agonist: inactive; HEK293 MPD ctr-2: inactive; HEK293 MPD ctr 2-2: inactive; TRPC4/MOR mod: 8.5%; TRPC4/MOR inh 2: inactive; TRPC6 block conf: 49.0%

How did Cc1cc(C)cc(C(=O)N2CCN(c3ccccn3)CC2)c1 do in these assays?
TRPC6 inh: inactive; TRPC4 PAM: inactive; TRPC6 act: inactive; TRPC4 inh: inactive; TRPC4 agonist: inactive

How did COc1ccc(CCNCC(O)COc2cccc(Br)c2)cc1 (stereo unspecified) do in these assays?
TRPC6 inh: -5.5; TRPC4 PAM: inactive; TRPC6 act: inactive; TRPC4 inh: inactive; TRPC4 agonist: inactive; HEK293 MPD ctr-2: 186%; HEK293 MPD ctr 2-2: inactive; TRPC4/MOR mod: 30%; TRPC4/MOR inh 2: 50%; TRPC6 block conf: inactive

How did O=C1CSC(=Nc2ccc(Cl)cc2)N1Cc1ccco1 do in these assays?
TRPC6 inh: inactive; TRPC4 PAM: inactive; TRPC6 act: inactive; TRPC4 inh: inactive; TRPC4 agonist: inactive

How did CC(Oc1ccc(F)cc1)C(=O)Nc1cc(S(=O)(=O)N2CCCCC2)ccc1N1CCOCC1 (stereo unspecified) do in these assays?
TRPC6 inh: inactive; TRPC4 PAM: inactive; TRPC6 act: inactive; TRPC4 inh: inactive; TRPC4 agonist: inactive

Results for CN(C)/C(Cn1cncn1)=C1/N=C(c2ccccc2)OC1=O ?
TRPC6 inh: inactive; TRPC4 PAM: inactive; TRPC6 act: inactive; TRPC4 inh: inactive; TRPC4 agonist: inactive

How did COc1cccc(CNC(=O)CCC2CCCN(C3CCOCC3)C2)c1 (stereo unspecified) do in these assays?
TRPC6 inh: inactive; TRPC4 PAM: inactive; TRPC6 act: inactive; TRPC4 inh: inactive; TRPC4 agonist: inactive

Results for CCN(CC)CCCNC1=C(Cl)C(=O)c2ccccc2C1=O ?
TRPC6 inh: -6.19; TRPC4 PAM: inactive; TRPC6 act: inactive; TRPC4 inh: inactive; TRPC4 agonist: inactive; HEK293 MPD ctr-2: -180.5%; HEK293 MPD ctr 2-2: inactive; TRPC4/MOR mod: -30.5%; TRPC4/MOR inh 2: 47.0%; TRPC6 block conf: 49.5%; TRPC6 act conf: inactive

Results for c1cc2c3c(cccc3c1)NC1(CCC3(CC1)Nc1cccc4cccc(c14)N3)N2 ?
TRPC6 inh: -6.9; TRPC4 PAM: inactive; TRPC6 act: inactive; TRPC4 inh: inactive; TRPC4 agonist: inactive; TRPC4 sel inh 2: inactive; TRPC4 spec: -22%; HEK293 MPD ctr 2-1: inactive; HEK293 MPD ctr-1: -240%; TRPC6 block conf: inactive; TRPC6 act conf: inactive

What do the screens show for `Cc1ccc(-n2ncc3c2CCCC3NC(=O)CCc2cnccn2)cc1C` (stereo unspecified)?
TRPC6 inh: inactive; TRPC4 PAM: inactive; TRPC6 act: inactive; TRPC4 inh: inactive; TRPC4 agonist: inactive

Results for Cc1ccc(Cn2c(=N)c(C(=O)NCc3ccco3)cc3c(=O)n4ccccc4nc32)cc1 ?
TRPC6 inh: -5.02; TRPC4 PAM: inactive; TRPC6 act: inactive; TRPC4 inh: inactive; TRPC4 agonist: 48; HEK293 MPD ctr-2: inactive; HEK293 MPD ctr 2-2: inactive; TRPC4/MOR mod: -32.5%; TRPC4/MOR inh 2: 38.5%; TRPC6 block conf: 36.5%; TRPC6 act conf: inactive
